Data as given in ChEMBL document CHEMBL4689842, “EUbOPEN Chemogenomics Library wave 1” (2021).
“And” between values parts separate entries of the source, which are not always exact repeats. Identical values can stand only once.

Legend:
Assay type in all cases: toxicity, cell-based
Fibroblast [1] = assay: Multiplex assay against human fibroblast; conditions: 10 µM, compound concentration 10 uM
Method in brief: (§1)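 Per cents of healthy-nucleus cells form the tubulin, mitochondrial-mass and membrane-permeability phenotype values. Live cells were stained at seeding with Hoechst33342, BioTracker Green Microtubule Cytoskeleton Dye, MitoTracker Red and Annexin V Alexa Fluor 680. After compound addition they were imaged on a CQ1 microscope at 37°C and 5% CO2, and CellPathfinder machine-learning gating split them into Hoechst high-intensity objects or normal cells, normal cells into healthy, pyknosed or fragmented nuclei, and pyknosed cells into mitotic or apoptotic.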

HEK-293T [2] = assay: Multiplex assay against HEK293T; conditions: human, 10 µM, compound concentration 10 uM; method in brief: as §1;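 on Population Tubulin-Different-Phenotype (%): share of the cells with healthy nuclei that show this phenotype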
U2OS [3] = assay: Multiplex assay against U2OS; conditions: human, 10 µM, compound concentration 10 uM; method in brief: as §1
HEK-293T [4] = assay: Incucyte cell viability with HEK293T; conditions: human, 10 µM, compound concentration 10 uM; further: filed as whole numbers so only -1 and 0 and 1 occur
Fibroblast [5] = assay: Incucyte cell viability with human fibroblast; conditions: 10 µM, compound concentration 10 uM; further: filed as whole numbers so only -1 and 0 and 1 occur
U2OS [6] = assay: Incucyte cell viability with U2OS; conditions: human, 10 µM, compound concentration 10 uM; further: filed as whole numbers so only -1 and 0 and 1 occur
[7] = 0 h, replicate number 2, timepoint 0 hours
[8] = 24 h, replicate number 2, timepoint 24 hours
[9] = 6 h, replicate number 1, timepoint 6 hours
[10] = 12 h, replicate number 1, timepoint 12 hours
[11] = 12 h, replicate number 2, timepoint 12 hours
[12] = 18 h, replicate number 1, timepoint 18 hours
[13] = 18 h, replicate number 2, timepoint 18 hours
[14] = 24 h, replicate number 1, timepoint 24 hours

SMILES: Cc1c(Oc2ccc(F)cc2)c(OC(C)C)nn1-c1ccc(C2CC2)cn1 [IPP/CNRS-A019]
- Population Apoptotic (%) (Fibroblast [1]; 12 h, replicate 1): 78% and 77%
- Population Fragmented Nuclei (%) (Fibroblast [1]; 12 h, replicate 1): 26% and 22%
- Population Healthy Nuclei (%) (Fibroblast [1]; 12 h, replicate 1): 58% and 60%
- Population Hoechst High Intensity Objects (%) (Fibroblast [1]; 12 h, replicate 1): 12% and 13%
- Population Membrane Permeable-Phenotype (%) (Fibroblast [1]; 12 h, replicate 1): 5%
- Population Mitochondria Different-Phenotype (%) (Fibroblast [1]; 12 h, replicate 1): 3% and 6%
- Population Mitotic Cells (%) (Fibroblast [1]; 12 h, replicate 1): 21% and 22%
- Population Normal (%) (Fibroblast [1]; 12 h, replicate 1): 87% and 86%
- Population Pyknosed Nuclei (%) (Fibroblast [1]; 12 h, replicate 1): 15% and 18%
- Population Tubulin-Different-Phenotype (%) (Fibroblast [1]; 12 h, replicate 1): 9% and 4%
- Total Cell Count (Fibroblast [1]; 12 h, replicate 1): 308 and 230
- Population Fragmented Nuclei (%) (Fibroblast [1]; 12 h, replicate 2): 33% and 67%
- Population Healthy Nuclei (%) (Fibroblast [1]; 12 h, replicate 2): 49% and 28%
- Population Hoechst High Intensity Objects (%) (Fibroblast [1]; 12 h, replicate 2): 38% and 40%
- Population Mitochondria Different-Phenotype (%) (Fibroblast [1]; 12 h, replicate 2): 19% and 42%
- Population Normal (%) (Fibroblast [1]; 12 h, replicate 2): 61% and 59%
- Total Cell Count (Fibroblast [1]; 12 h, replicate 2): 103 and 83
- Population Apoptotic (%) (Fibroblast [1]; 24 h, replicate 1): 69% and 48%
- Population Fragmented Nuclei (%) (Fibroblast [1]; 24 h, replicate 1): 22% and 21%
- Population Healthy Nuclei (%) (Fibroblast [1]; 24 h, replicate 1): 62% and 63%
- Population Hoechst High Intensity Objects (%) (Fibroblast [1]; 24 h, replicate 1): 16% and 19%
- Population Membrane Permeable-Phenotype (%) (Fibroblast [1]; 24 h, replicate 1): 5% and 4%
- Population Mitochondria Different-Phenotype (%) (Fibroblast [1]; 24 h, replicate 1): 7%
- Population Mitotic Cells (%) (Fibroblast [1]; 24 h, replicate 1): 30% and 51%
- Population Normal (%) (Fibroblast [1]; 24 h, replicate 1): 83% and 80%
- Population Pyknosed Nuclei (%) (Fibroblast [1]; 24 h, replicate 1): 14% and 15%
- Population Tubulin-Different-Phenotype (%) (Fibroblast [1]; 24 h, replicate 1): 9% and 4%
- Total Cell Count (Fibroblast [1]; 24 h, replicate 1): 321 and 238
- Population Fragmented Nuclei (%) (Fibroblast [1]; 24 h, replicate 2): 44% and 63%
- Population Healthy Nuclei (%) (Fibroblast [1]; 24 h, replicate 2): 46% and 34%
- Population Hoechst High Intensity Objects (%) (Fibroblast [1]; 24 h, replicate 2): 38%
- Population Membrane Permeable-Phenotype (%) (Fibroblast [1]; 24 h, replicate 2): 10% and 0%
- Population Normal (%) (Fibroblast [1]; 24 h, replicate 2): 61%
- Total Cell Count (Fibroblast [1]; 24 h, replicate 2): 103 and 84
- Population Apoptotic (%) (HEK-293T [2]; 12 h, replicate 1): 12% and 19%
- Population Fragmented Nuclei (%) (HEK-293T [2]; 12 h, replicate 1): 13% and 11%
- Population Healthy Nuclei (%) (HEK-293T [2]; 12 h, replicate 1): 69% and 68%
- Population Hoechst High Intensity Objects (%) (HEK-293T [2]; 12 h, replicate 1): 8% and 10%
- Population Membrane Permeable-Phenotype (%) (HEK-293T [2]; 12 h, replicate 1): 5% and 3%
- Population Mitochondria Different-Phenotype (%) (HEK-293T [2]; 12 h, replicate 1): 7% and 5%
- Population Mitotic Cells (%) (HEK-293T [2]; 12 h, replicate 1): 87% and 80%
- Population Normal (%) (HEK-293T [2]; 12 h, replicate 1): 91% and 89%
- Population Pyknosed Nuclei (%) (HEK-293T [2]; 12 h, replicate 1): 17% and 19%
- Population Tubulin-Different-Phenotype (%) (HEK-293T [2]; 12 h, replicate 1): 7% and 3%
- Total Cell Count (HEK-293T [2]; 12 h, replicate 1): 607 and 515
- Population Apoptotic (%) (HEK-293T [2]; 12 h, replicate 2): 15% and 18%
- Population Fragmented Nuclei (%) (HEK-293T [2]; 12 h, replicate 2): 7% and 9%
- Population Healthy Nuclei (%) (HEK-293T [2]; 12 h, replicate 2): 89% and 86%
- Population Hoechst High Intensity Objects (%) (HEK-293T [2]; 12 h, replicate 2): 2% and 1%
- Population Membrane Permeable-Phenotype (%) (HEK-293T [2]; 12 h, replicate 2): 4% and 1%
- Population Mitochondria Different-Phenotype (%) (HEK-293T [2]; 12 h, replicate 2): 17%
- Population Mitotic Cells (%) (HEK-293T [2]; 12 h, replicate 2): 84% and 81%
- Population Normal (%) (HEK-293T [2]; 12 h, replicate 2): 97% and 98%
- Population Pyknosed Nuclei (%) (HEK-293T [2]; 12 h, replicate 2): 2% and 3%
- Total Cell Count (HEK-293T [2]; 12 h, replicate 2): 1658 and 1670
- Population Apoptotic (%) (HEK-293T [2]; 24 h, replicate 1): 28% and 16%
- Population Fragmented Nuclei (%) (HEK-293T [2]; 24 h, replicate 1): 12% and 14%
- Population Healthy Nuclei (%) (HEK-293T [2]; 24 h, replicate 1): 77%
- Population Hoechst High Intensity Objects (%) (HEK-293T [2]; 24 h, replicate 1): 6%
- Population Membrane Permeable-Phenotype (%) (HEK-293T [2]; 24 h, replicate 1): 10%
- Population Mitochondria Different-Phenotype (%) (HEK-293T [2]; 24 h, replicate 1): 4% and 8%
- Population Mitotic Cells (%) (HEK-293T [2]; 24 h, replicate 1): 71% and 83%
- Population Normal (%) (HEK-293T [2]; 24 h, replicate 1): 93%
- Population Pyknosed Nuclei (%) (HEK-293T [2]; 24 h, replicate 1): 10% and 7%
- Population Tubulin-Different-Phenotype (%) (HEK-293T [2]; 24 h, replicate 1): 6% and 9%
- Total Cell Count (HEK-293T [2]; 24 h, replicate 1): 595 and 667
- Population Apoptotic (%) (HEK-293T [2]; 24 h, replicate 2): 9% and 6%
- Population Fragmented Nuclei (%) (HEK-293T [2]; 24 h, replicate 2): 19% and 8%
- Population Healthy Nuclei (%) (HEK-293T [2]; 24 h, replicate 2): 78% and 89%
- Population Hoechst High Intensity Objects (%) (HEK-293T [2]; 24 h, replicate 2): 2%
- Population Membrane Permeable-Phenotype (%) (HEK-293T [2]; 24 h, replicate 2): 2%
- Population Mitotic Cells (%) (HEK-293T [2]; 24 h, replicate 2): 90% and 93%
- Population Normal (%) (HEK-293T [2]; 24 h, replicate 2): 97%
- Population Pyknosed Nuclei (%) (HEK-293T [2]; 24 h, replicate 2): 2% and 1%
- Population Tubulin-Different-Phenotype (%) (HEK-293T [2]; 24 h, replicate 2): 20%
- Total Cell Count (HEK-293T [2]; 24 h, replicate 2): 2108 and 1925
- Population Apoptotic (%) (U2OS [3]; 12 h, replicate 1): 23% and 20%
- Population Fragmented Nuclei (%) (U2OS [3]; 12 h, replicate 1): 3%
- Population Healthy Nuclei (%) (U2OS [3]; 12 h, replicate 1): 88%
- Population Hoechst High Intensity Objects (%) (U2OS [3]; 12 h, replicate 1): 2% and 3%
- Population Membrane Permeable-Phenotype (%) (U2OS [3]; 12 h, replicate 1): 12% and 11%
- Population Mitochondria Different-Phenotype (%) (U2OS [3]; 12 h, replicate 1): 11% and 23%
- Population Mitotic Cells (%) (U2OS [3]; 12 h, replicate 1): 76% and 80%
- Population Normal (%) (U2OS [3]; 12 h, replicate 1): 97% and 96%
- Population Pyknosed Nuclei (%) (U2OS [3]; 12 h, replicate 1): 7% and 6%
- Population Tubulin-Different-Phenotype (%) (U2OS [3]; 12 h, replicate 1): 14% and 25%
- Total Cell Count (U2OS [3]; 12 h, replicate 1): 250 and 141
- Population Apoptotic (%) (U2OS [3]; 12 h, replicate 2): 50% and 33%
- Population Fragmented Nuclei (%) (U2OS [3]; 12 h, replicate 2): 5% and 8%
- Population Healthy Nuclei (%) (U2OS [3]; 12 h, replicate 2): 90% and 87%
- Population Hoechst High Intensity Objects (%) (U2OS [3]; 12 h, replicate 2): 11% and 13%
- Population Membrane Permeable-Phenotype (%) (U2OS [3]; 12 h, replicate 2): 15% and 7%
- Population Mitochondria Different-Phenotype (%) (U2OS [3]; 12 h, replicate 2): 21% and 25%
- Population Mitotic Cells (%) (U2OS [3]; 12 h, replicate 2): 50% and 66%
- Population Normal (%) (U2OS [3]; 12 h, replicate 2): 88% and 86%
- Population Pyknosed Nuclei (%) (U2OS [3]; 12 h, replicate 2): 4%
- Population Tubulin-Different-Phenotype (%) (U2OS [3]; 12 h, replicate 2): 19% and 24%
- Total Cell Count (U2OS [3]; 12 h, replicate 2): 152 and 113
- Population Apoptotic (%) (U2OS [3]; 24 h, replicate 1): 42% and 34%
- Population Fragmented Nuclei (%) (U2OS [3]; 24 h, replicate 1): 2% and 3%
- Population Healthy Nuclei (%) (U2OS [3]; 24 h, replicate 1): 93% and 90%
- Population Hoechst High Intensity Objects (%) (U2OS [3]; 24 h, replicate 1): 2% and 1%
- Population Membrane Permeable-Phenotype (%) (U2OS [3]; 24 h, replicate 1): 8% and 7%
- Population Mitochondria Different-Phenotype (%) (U2OS [3]; 24 h, replicate 1): 9%
- Population Mitotic Cells (%) (U2OS [3]; 24 h, replicate 1): 57% and 65%
- Population Normal (%) (U2OS [3]; 24 h, replicate 1): 97% and 98%
- Population Pyknosed Nuclei (%) (U2OS [3]; 24 h, replicate 1): 5%
- Population Tubulin-Different-Phenotype (%) (U2OS [3]; 24 h, replicate 1): 25% and 18%
- Total Cell Count (U2OS [3]; 24 h, replicate 1): 149 and 352
- Population Fragmented Nuclei (%) (U2OS [3]; 24 h, replicate 2): 8% and 7%
- Population Healthy Nuclei (%) (U2OS [3]; 24 h, replicate 2): 87% and 85%
- Population Hoechst High Intensity Objects (%) (U2OS [3]; 24 h, replicate 2): 4% and 5%
- Population Membrane Permeable-Phenotype (%) (U2OS [3]; 24 h, replicate 2): 15% and 9%
- Population Mitochondria Different-Phenotype (%) (U2OS [3]; 24 h, replicate 2): 24% and 37%
- Population Normal (%) (U2OS [3]; 24 h, replicate 2): 95% and 94%
- Population Pyknosed Nuclei (%) (U2OS [3]; 24 h, replicate 2): 4% and 6%
- Population Tubulin-Different-Phenotype (%) (U2OS [3]; 24 h, replicate 2): 16% and 24%
- Total Cell Count (U2OS [3]; 24 h, replicate 2): 184 and 121
- Growth Rate (HEK-293T [4]; 0 h, replicate number 1, timepoint 0 hours): 0
- Growth Rate (HEK-293T [4]; [7]): 1
- Growth Rate (HEK-293T [4]; [8]): 1
- Growth Rate (Fibroblast [5]; [7]): 0
- Growth Rate (Fibroblast [5]; [9]): 0
- Growth Rate (Fibroblast [5]; [10]): 0
- Growth Rate (Fibroblast [5]; [11]): 1
- Growth Rate (Fibroblast [5]; [12]): 0
- Growth Rate (Fibroblast [5]; [13]): 1
- Growth Rate (Fibroblast [5]; [14]): 0
- Growth Rate (Fibroblast [5]; [8]): 1
- Growth Rate (U2OS [6]; [7]): 0
- Growth Rate (U2OS [6]; [9]): 1
- Growth Rate (U2OS [6]; 6 h, replicate number 2, timepoint 6 hours): 0
- Growth Rate (U2OS [6]; [10]): 1
- Growth Rate (U2OS [6]; [11]): 0
- Growth Rate (U2OS [6]; [12]): 1
- Growth Rate (U2OS [6]; [13]): 0
- Growth Rate (U2OS [6]; [14]): 1
- Growth Rate (U2OS [6]; [8]): 0
